Measurements from ChEMBL document CHEMBL2321805, “N-methyldihydroquinazolinone derivatives of Retro-2 with enhanced efficacy against Shiga toxin” (J Med Chem, 2013).
Activity calls are given as the source filed them. No cut-off for these calls is given here.

Legend:
HeLa [1] = experiment: Cytoprotective activity against shiga toxin-induced cytotoxicity in human HeLa cells at 30 uM incubated for 4 hrs prior to shiga toxin addition measured after 20 hrs by liquid scintillation counting analysis; assay type: functional, cell-based
HeLa [2] = experiment: Cytoprotective activity against shiga toxin-induced cytotoxicity in human HeLa cells at 30 uM incubated for 4 hrs prior to shiga toxin addition measured after 20 hrs by liquid scintillation counting analysis relative to Retro-2; assay type: functional
HeLa [3] = experiment: Inhibition of shiga toxin retrograde transport in human HeLa cells assessed as relocalization of syntaxin 5 at 20 uM after 30 mins by immunofluorescence staining; assay type: functional, cell-based
How it was run: (§1)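 HeLa cells were treated for 30 min with 20 μM compound or DMSO carrier, then fixed. They were immunolabeled for syntaxin 5 and the Golgi marker giantin and imaged by confocal microscopy with a 60× oil objective (NA 1.4). Maximum projections of 6–8 Z slices at 250 nm spacing are shown.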

HeLa [4] = experiment: Inhibition of shiga toxin retrograde transport in human HeLa cells after 20 mins by sulfation assay relative to control; assay type: functional
HeLa [5] = experiment: Inhibition of shiga toxin retrograde transport in human HeLa cells assessed as change in golgi apparatus morphology at 20 uM after 30 mins by immunofluorescence staining; assay type: functional, cell-based; how it was run: as §1

SMILES | EC50 (HeLa [1]) [µM] | Activity (HeLa [2]) | also measured
Cc1ccc(C2Nc3ccccc3C(=O)N2c2ccccc2Cl)s1 (racemic) | 14.8 | 211% | –
Cc1ccc(C2Nc3ccccc3C(=O)N2c2ccccc2)s1 (racemic) | 27.3 | 100% | inhibition (HeLa [3]): Active; inhibition (INH) (HeLa [4]): 36.9%
O=C1c2ccccc2NC(c2ccc(-c3cccs3)s2)N1c1ccccc1 (racemic) | 5.1 | 111.6% | –
CN1c2ccccc2C(=O)N(c2ccccc2)C1c1ccc(-c2ccco2)s1 (racemic) | 1.5 | 140.4% | –
Cc1ccc(C2N(C)c3ccccc3C(=O)N2c2ccccc2F)s1 (racemic) | 5.5 | 208.6% | –
Cc1ccc(C2N(C)c3ccccc3C(=O)N2c2ccccc2)s1 (racemic) | 10.2 | 275% | inhibition (INH) (HeLa [4]): 38.7%
CN1c2ccccc2C(=O)N(c2ccccc2)C1c1ccc(-c2ccccc2)s1 (racemic) | 2.1 | 309% | –
O=C1c2ccccc2NC(c2ccc(Br)s2)N1c1ccccc1 (racemic) | 13.7 | 146% | –
CCc1ccc(C2N(C)c3ccccc3C(=O)N2c2ccccc2)s1 (racemic) | 4.2 | 323% | inhibition (INH) (HeLa [4]): 0%
CSc1ccc(C2N(C)c3ccccc3C(=O)N2c2ccccc2)s1 (racemic) | 4.8 | 265.9% | –
Cc1ccc(C2Nc3ccccc3C(=O)N2c2ccncc2)s1 (racemic) | – | 0% | –
CSc1ccc(C2Nc3ccccc3C(=O)N2c2ccccc2)s1 (racemic) | 7.8 | 249% | –
Cc1ccc(C2Nc3ccccc3C(=O)N2c2cccc(Br)c2)s1 (racemic) | – | 0% | –
Cc1ccc(C2N(C)c3ccccc3C(=O)N2c2ccccc2C#N)s1 (racemic) | – | 54% | –
CN1c2ccccc2C(=O)N(c2ccccc2)C1c1ccc(-c2ccc(C#N)cc2)s1 (racemic) | – | 0% | –
CN1c2ccccc2C(=O)N(c2ccccc2)C1c1ccc(-c2ccc3ccccc3c2)s1 (racemic) | – | 9.7% | –
Cc1ccc(C2Nc3ccccc3C(=O)N2c2cccnc2)s1 (racemic) | – | 0% | –
Cc1ccc(C2N(C)c3ccccc3C(=O)N2c2ccccc2-c2ccccc2)s1 (racemic) | – | 99% | –
CN1c2ccccc2C(=O)N(c2ccccc2)C1c1ccc(-c2csc3ccccc23)s1 (racemic) | – | 0% | –
Cc1ccc(C2Nc3ccccc3C(=O)N2[C@H]2C[C@@H]3CC[C@H]2C3)s1 (mixture of isomers) | – | 0% | –
CC(=O)c1ccc(-c2ccc(C3N(C)c4ccccc4C(=O)N3c3ccccc3)s2)cc1 (racemic) | – | 0.7% | –

SMILES | EC50 (HeLa [1]) [µM] | Activity (HeLa [2]) | also measured
Cc1ccc(C2N(C)c3ccccc3C(=O)N2c2ccccc2Cl)s1 (racemic) | 8.2 | 230% | –
COc1ccccc1N1C(=O)c2ccccc2N(C)C1c1ccc(C)s1 (racemic) | 5.4 | 264.4% | –
O=C1c2ccccc2NC(c2ccc(-c3ccccn3)s2)N1c1ccccc1 (racemic) | 12 | 468% | –
CCc1ccc(C2Nc3ccccc3C(=O)N2c2ccccc2)s1 (racemic) | 8.7 | 166% | inhibition (INH) (HeLa [4]): 13.5%
CN1c2ccccc2C(=O)N(c2ccccc2)C1c1ccc(Sc2ccccc2)s1 (racemic) | – | 75.5% | –
COc1ccc(C2Nc3ccccc3C(=O)N2c2ccccc2)cc1 (racemic) | – | 10% | –
COc1cccc(C2Nc3ccccc3C(=O)N2c2ccccc2)c1 (racemic) | – | 0% | –
CN1c2ccccc2C(=O)N(c2ccccc2)C1c1ccc(-c2ccoc2)s1 (racemic) | – | 74.7% | –
CN(C)c1ccc(C2Nc3ccccc3C(=O)N2c2ccccc2)cc1 (racemic) | – | 48% | –
Cc1nc(-c2ccc(C3Nc4ccccc4C(=O)N3c3ccccc3)s2)cs1 (racemic) | 1.4 | 271% | inhibition (INH) (HeLa [4]): 0%
Cc1ccc(C2Nc3ccccc3C(=O)N2c2ccc(Cl)cc2)s1 (racemic) | – | 0% | –
CCC(C)N1C(=O)c2ccccc2NC1c1ccc(C)s1 (racemic) | – | 0% | –
CCCN1c2ccccc2C(=O)N(c2ccccc2)C1c1ccc(C)s1 (racemic) | – | 0% | –
Cc1ccc(C2Nc3ccccc3C(=O)N2c2ccncn2)s1 (racemic) | – | 0.5% | –
Cc1ccc(C2N(C)c3ccccc3C(=O)N2c2ccccc2)s1 (single isomer, unassigned; form 2) | – | Active | –
Cc1ccc(C2N(C)c3ccccc3C(=O)N2c2ccccc2Oc2ccccc2)s1 (racemic) | – | 23% | –
Cc1ccc(C2N(Cc3ccccc3)c3ccccc3C(=O)N2c2ccccc2)s1 (racemic) | – | 1% | –
Cc1ccc(C2N(C)c3ccccc3C(=O)N2c2ccccc2Sc2ccccc2)s1 (racemic) | – | 9.6% | –
CCCCN1C(=O)c2ccccc2NC1c1ccc(C)s1 (racemic) | – | 0% | –
CN1c2ccccc2C(=O)N(c2ccccc2)C1c1ccc(Br)s1 (racemic) | 3.4 | 118% | –
Cc1ccc(C2N(C)c3ccccc3C(=O)N2c2ccccc2I)s1 (racemic) | 5.4 | 254% | –

SMILES | EC50 (HeLa [1]) [µM] | Activity (HeLa [2]) | also measured
O=C1c2ccccc2NC(c2ccc(-c3ccco3)s2)N1c1ccccc1 (racemic) | 4 | 438% | –
Cc1ccc(C2Nc3ccccc3C(=O)N2c2ccc(C#N)cc2)s1 (racemic) | – | 0% | –
Cn1cc(C2Nc3ccccc3C(=O)N2c2ccccc2)c2ccccc21 (racemic) | – | 0% | –
Cc1nc(-c2ccc(C3N(C)c4ccccc4C(=O)N3c3ccccc3)s2)cs1 (racemic) | 0.3 | 301% | inhibition (HeLa [5]): Active; inhibition (HeLa [3]): Active; inhibition (INH) (HeLa [4]): 0%
CN1c2ccccc2C(=O)N(c2ccccc2)C1c1ccc(-c2ccc(Oc3ccccc3)cc2)s1 (racemic) | – | 15.7% | –
CN1c2ccccc2C(=O)N(c2ccccc2)C1c1ccc(CO)s1 (racemic) | – | 0% | –
Cc1ccc(C2N(c3ccccc3)C(=O)c3ccccc3N2C(=O)c2ccccc2)s1 (racemic) | – | 0% | –
Cc1ccc(C2N(C)c3ccccc3C(=O)N2c2ccccc2Cc2ccccc2)s1 (racemic) | – | 1% | –
CSc1ccccc1N1C(=O)c2ccccc2N(C)C1c1ccc(C)s1 (racemic) | 3.8 | 150.6% | –
Cc1ccc(C2N(C)c3ccccc3C(=O)N2c2ccccc2S(=O)(=O)c2ccccc2)s1 (racemic) | 8 | 145% | –
O=C1c2ccccc2NC(c2ccc(-c3ccccc3)s2)N1c1ccccc1 (racemic) | 3.7 | 287% | –
Cc1ccc(C2Nc3ccccc3C(=O)N2C23CC4CC(CC(O)(C4)C2)C3)s1 (racemic) | – | 0% | –
Cc1ccc(C2Nc3ccccc3C(=O)N2C2CCCCC2)s1 (racemic) | – | 0% | –
Cc1ccc(C2Nc3ccccc3C(=O)N2c2ccc(-c3ccccc3)cc2)s1 (racemic) | – | 0% | –
CN1c2ccccc2C(=O)N(c2ccccc2)C1c1ccc(CNCc2ccccc2)s1 (racemic) | – | 6.2% | –
O=C1c2ccccc2NC(c2cccs2)N1c1ccccc1 (racemic) | – | 0% | –
Cc1ccc(C2Nc3ccc(F)cc3C(=O)N2c2ccccc2)s1 (racemic) | 10.6 | 167.2% | –
CCN1c2ccccc2C(=O)N(c2ccccc2)C1c1ccc(C)s1 (racemic) | – | 2.9% | –
CN1c2ccccc2C(=O)N(c2ccccc2)C1c1ccc(-c2ccc3[nH]ccc3c2)s1 (racemic) | – | 0% | –
